Experimental data as given in paper PMC9499614 (ACS chemical biology, 2022).
Where two headings read alike, the source gives them in different places.

How the values were obtained:
apoSirt7 = molecular target: T1, apoSirt7 (Homo sapiens, UniProt Q9NRC8); assay: Michaelis-Menten kinetics with variable H3K18 acylated peptide, apoSirt7; format: biochemical; conditions: uncomplexed Sirt7, H3K18Ac
T1 sequence (Q9NRC8 1-400): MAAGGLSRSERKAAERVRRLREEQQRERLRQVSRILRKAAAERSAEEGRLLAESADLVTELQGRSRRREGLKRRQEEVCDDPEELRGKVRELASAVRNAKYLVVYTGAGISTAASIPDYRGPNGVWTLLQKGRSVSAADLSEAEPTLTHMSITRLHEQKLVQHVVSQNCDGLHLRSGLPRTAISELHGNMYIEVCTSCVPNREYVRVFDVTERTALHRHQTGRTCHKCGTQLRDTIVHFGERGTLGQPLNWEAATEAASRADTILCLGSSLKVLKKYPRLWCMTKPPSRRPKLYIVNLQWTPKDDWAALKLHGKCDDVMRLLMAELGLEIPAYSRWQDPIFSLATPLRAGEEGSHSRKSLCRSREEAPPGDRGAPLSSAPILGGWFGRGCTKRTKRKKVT
In short: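 Acylated H3K18 peptide serially diluted in 50 mM Tris pH 8.0 with 20% DMSO. 20 µL of Sirt7 solution was mixed with 20 µL of peptide at 37°C. Reactions were started with 10 µL of 10 mM NAD⁺ stock, run 5-60 min at 37°C and quenched with 6% TFA. Products were resolved by C18 HPLC. Product concentration = deacetylated/acetylated peak ratio × total substrate. Three independent experiments; Michaelis-Menten fit.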

[1] = test system: acidic patch regions of nucleosomes; assay: LANA-FAM nucleosome binding and competition with Sirt7; set-up: species or system human; conditions: LANA-FAM pre-bound to nucleosomes, fluorescence anisotropy
Sirt7 [2] = molecular target: T2, Sirt7 (Homo sapiens, UniProt Q9NRC8); conditions: cited from earlier work; for activity of recombinant apoSirt7 (in words): in vitro
T2 sequence (Q9NRC8 1-400): T1 sequence (Q9NRC8 1-400)

Sirt7 [3] = molecular target: T2, Sirt7; format: biochemical; conditions: saturating H3K18-Deca peptide, variable NAD^+
In short: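 NAD⁺ serially diluted (10-10000 µM) in 50 mM Tris pH 8.0. Mixed 1:1 with 500 µM (pre-mix) H3K18Ac-DNB or H3K18Deca-DNB peptide in 50 mM Tris pH 8.0, 20% DMSO, 1 mM DTT. Pre-incubated 10 min at 37°C. Started with Sirt7 complex carrying 2 µM nicotinamidase, run 30-60 min, quenched with 6% TFA. HPLC monitored at 400 nm; Michaelis-Menten fit.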

[4] = molecular target: Sirt7-CLB (Sirt7 with the NanoLuc large bit fused to its C-terminus) (UniProt Q9NRC8); assay: split reporter
Sirt7-CLB = assay: NanoBit; format: binding; conditions: H3K18-acetylated nucleosomes with ADPr
In short: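 Sirt7 was fused C-terminally to the NanoLuc large-bit fragment and purified natively. […] Buffer: 50 mM Tris pH 8.0, 250 µg/ml BSA. Incubated 20 min at RT. NanoGlow substrate added (50x final dilution), equilibrated 5 min at 37°C, luminescence read every 30 s for 15 min.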

## Sirt7: 400 amino acid protein within the Class III deacetylase family; recombinant, E. coli
apoSirt7
  H3K18 deacetylation activity (in words): very low, but readily measurable H3K18 deacetylation activity
[1]
  displacement of LANA-FAM from nucleosomes (in words): Competitive displacement of LANA-FAM peptide from the pre-formed LANA-nucleosomal complex
Sirt7 [2]; no reference number at the word, ref [19],[28] in sentence
  activity of recombinant apoSirt7 (in words): completely inactive
Sirt7 [2]; ref [19]
  activity of recombinant apoSirt7 (in words): completely inactive
Sirt7 [2]; ref [19],[40]
  activity of apoSirt7 (in words): inactive
Sirt7 [3]; read-out: KM^NAD, 50 mM Tris pH 8.0, 37°C, 30-60 min, HPLC
  Km: 680 ± 80 µM
Sirt7 [3]
  kcat/KM: 32±4.1 M^−1x s^−1
Sirt7 [3]; 50 mM Tris pH 8.0, 37°C, 30-60 min, HPLC
  kcat: 0.022 ± 0.001 s⁻¹

## H3K18-acetylated small bit nucleosomes (SMB-AcNucs) (from UniProt P0C0S8 1-130; P68431 1-136; P62805 1-103) (complex)
[4]
  Kd: 3.75 nM

## Nc1ncnc2c1ncn2[C@@H]1O[C@H](COP(=O)(O)OP(=O)(O)OC[C@H]2OC(O)[C@H](O)[C@@H]2O)[C@@H](O)[C@H]1O (stereo partly shown) [ADPr, ADP-ribose]
Sirt7-CLB
  reduction in Kd value on ADPr addition: 2.5 fold
